Measurements as given in ChEMBL document CHEMBL4390648, “Chemical synthesis, crystal structure, versatile evaluation of their biological activities and molecular simulations of novel pyrithiobac derivatives” (Eur J Med Chem, 2019).
Values after ≈ are worked out from the molar mass of the structure shown. Active and inactive are the calls of the source. No cut-off for these calls is given here.

Tests used:
Candida albicans [1] = assay: Antifungal activity against Candida albicans isolate 17 grown in YNB medium incubated for 24 hrs by microdilution method; assay type: functional; details: isolate 17, 24 h
In short: (§1)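 C. albicans standard strain SC5314 and clinical isolates g5 and 17# tested by broth microdilution in YNB or RPMI 1640 medium. Plates incubated at 35 °C for up to 72 h, with visual readings taken at 24 h. MIC taken as the lowest concentration preventing visible growth.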

Colletotrichum = assay: Antifungal activity against Colletotrichum (W. anthracnose) assessed as reduction in growth at 50 mg/l by mycelium growth rate method relative to control; assay type: functional
In short: (§2)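 Mycelium growth rate method against S. sclerotiorum, P. capsici, P. piricola, R. cerealis, W. anthracnose and R. bakanae. Each compound tested at 50 mg/L, with chlorothalonil and PTB as controls. Relative inhibitory ratio (%) calculated from mycelial growth.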

Tobacco mosaic virus [2] = assay: Antiviral activity against Tobacco mosaic virus inoculated in Nicotiana tabacum leaves assessed as passivation by measuring local lesion numbers at 100 mg/l pre-incubated with virus for 30 mins followed by inoculation and measured up to 4 days; assay type: functional
In short: (§3)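 Passivation assay: TMV mixed with an equal volume of compound solution for 30 min, then rubbed onto the left half of N. tabacum L. leaves. The right half received virus mixed with solvent as control. Local lesions counted 3–4 days after inoculation. Compounds tested at 500 or 100 mg/L.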

[3] = tested on: Botryosphaeria berengeriana; assay: Antifungal activity against Physalospora pyricola assessed as reduction in growth at 50 mg/l by mycelium growth rate method relative to control; assay type: functional; in short: as §2
Candida albicans [4] = assay: Antifungal activity against Candida albicans SC5314 grown in RPMI 1640 medium incubated for 24 hrs by microdilution method; assay type: functional; details: SC5314, 24 h; in short: as §1
Candida albicans [5] = assay: Antifungal activity against Candida albicans SC5314 grown in YNB medium incubated for 24 hrs by microdilution method; assay type: functional; details: SC5314, 24 h; in short: as §1
[6] = tested on: Brassica rapa subsp. oleifera; assay: Herbicidal activity against Brassica campestris L assessed as inhibition of rape root growth at 10 mg/l root growth incubated for 48 hrs relative to control; assay type: functional
In short: (§4)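 Rape seeds soaked in distilled water for 4 h, then placed on filter paper wetted with inhibitor solution, 15 seeds per 6-cm dish. Germinated in the dark at 28 °C for 48 h. Mean length of 10 roots per plate measured.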

Sclerotinia sclerotiorum = assay: Antifungal activity against Sclerotinia sclerotiorum assessed as reduction in growth at 50 mg/l by mycelium growth rate method relative to control; assay type: functional; in short: as §2
Candida albicans [7] = assay: Inhibition of Candida albicans AHAS catalytic subunit at 100 uM using pyruvate as substrate measured after 30 mins by colorimetric method relative to control
In short: (§5)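 Colorimetric assay in 50 mM potassium phosphate pH 7.0 with 50 mM pyruvate, 1 mM thiamine diphosphate, 10 mM MgCl2 and 10 μM FAD. Incubated 30 min at 37 °C for plant AHAS and 30 °C for fungal AHAS. Acetolactate formed was then quantified.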

[8] = tested on: Severe acute respiratory syndrome-related coronavirus; assay: Inhibition of SARS coronavirus M protease using AVLQSGFRKK as substrate at 20 uM by FRET assay relative to control
In short: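 Purified SARS-CoV Mpro assayed by FRET. Protein, compound and substrate were preheated at 37 °C and oscillated. Fluorescence (ex 320/em 405 nm) was read every 5 s for 200 reads.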

Candida albicans [9] = assay: Antifungal activity against Candida albicans isolate g5 grown in RPMI 1640 medium incubated for 24 hrs by microdilution method; assay type: functional; details: isolate g5, 24 h; in short: as §1
Arabidopsis thaliana [10] = assay: Inhibition of Arabidopsis thaliana AHAS catalytic subunit using pyruvate as substrate at 100 uM measured after 30 mins by colorimetric method relative to control; in short: as §5
Candida albicans [11] = assay: Inhibition of Candida albicans AHAS catalytic subunit at 10 uM using pyruvate as substrate measured after 30 mins by colorimetric method relative to control; in short: as §5
Candida albicans [12] = assay: Antifungal activity against Candida albicans isolate 17 grown in RPMI 1640 medium incubated for 24 hrs by microdilution method; assay type: functional; details: isolate 17, 24 h; in short: as §1
Candida albicans [13] = assay: Antifungal activity against Candida albicans isolate g5 grown in YNB medium incubated for 24 hrs by microdilution method; assay type: functional; details: isolate g5, 24 h; in short: as §1
Arabidopsis thaliana [14] = assay: Inhibition of Arabidopsis thaliana AHAS catalytic subunit using pyruvate as substrate at 10 uM measured after 30 mins by colorimetric method relative to control; in short: as §5
Phytophthora capsici = assay: Antifungal activity against Phytophthora capsici assessed as reduction in growth at 50 mg/l by mycelium growth rate method relative to control; assay type: functional; in short: as §2
Tobacco mosaic virus [15] = assay: Antiviral activity against Tobacco mosaic virus inoculated in Nicotiana tabacum leaves assessed as passivation by measuring local lesion numbers at 500 mg/l pre-incubated with virus for 30 mins followed by inoculation and measured up to 4 days; assay type: functional; in short: as §3
[16] = tested on: Brassica rapa subsp. oleifera; assay: Herbicidal activity against Brassica campestris L assessed as inhibition of rape root growth at 100 mg/l root growth incubated for 48 hrs relative to control; assay type: functional; in short: as §4
Fusarium fujikuroi = assay: Antifungal activity against Gibberella fujikuroi assessed as reduction in growth at 50 mg/l by mycelium growth rate method relative to control; assay type: functional; in short: as §2
Ceratobasidium cereale = assay: Antifungal activity against Rhizoctonia cerealis assessed as reduction in growth at 50 mg/l by mycelium growth rate method relative to control; assay type: functional; in short: as §2
Mythimna separata = assay: Insecticidal activity against Mythimna separata assessed as larval mortality at 600 mg/l by leaf-dip method; assay type: functional

SMILES	MIC (Candida albicans [1]) [µg/mL]	inhibition at 50 µg/mL (Colletotrichum) [%]	inhibition (Tobacco mosaic virus [2])	inhibition at 50 µg/mL [3] [%]	MIC (Candida albicans [4]) [µg/mL]	MIC (Candida albicans [5]) [µg/mL]	inhibition (INH) [6] [%]	inhibition at 50 µg/mL (Sclerotinia sclerotiorum) [%]	inhibition (Candida albicans [7]) [%]	inhibition [8] [%]	MIC (Candida albicans [9]) [µg/mL]	inhibition (Arabidopsis thaliana [10]) [%]	inhibition (Candida albicans [11]) [%]	MIC (Candida albicans [12]) [µg/mL]	MIC (Candida albicans [13]) [µg/mL]	inhibition (Arabidopsis thaliana [14]) [%]	inhibition at 50 µg/mL (Phytophthora capsici) [%]	inhibition at 500 µg/mL (Tobacco mosaic virus [15]) [%]	inhibition (INH) [16] [%]	inhibition at 50 µg/mL (Fusarium fujikuroi) [%]	other results
COc1nc(OC)nc(Sc2cccc(Br)c2C#N)n1	6.25 (≈ 17.7 µM)	47.6	inactive	73.4	> 100	12.5 (≈ 35.4 µM)	0	13.9	71.1	96.3	> 100	74.7	34.8	> 100	12.5 (≈ 35.4 µM)	40.3	25	0	14.3	21.2	inhibition at 50 µg/mL (Ceratobasidium cereale): 31%; mortality at 600 µg/mL (Mythimna separata): 75%
CCOc1ccccc1OS(=O)(=O)NC(=O)Nc1nc(OC)cc(OC)n1 [ETHOXYSULFURON]	0.39 (≈ 0.979 µM)				25 (≈ 62.8 µM)	0.39 (≈ 0.979 µM)			98.7		25 (≈ 62.8 µM)		96.8	50 (≈ 126 µM)	0.39 (≈ 0.979 µM)						
COc1nc(OC)nc(Sc2ccc(C#N)cc2F)n1	6.25 (≈ 21.4 µM)	23.8	inactive	54.7	100 (≈ 342 µM)	6.25 (≈ 21.4 µM)	41.8	13.9	85.4	49.7	100 (≈ 342 µM)	63.3	55.7	100 (≈ 342 µM)	12.5 (≈ 42.8 µM)	42.9	16.7	0	54.2	27.3	inhibition at 50 µg/mL (Ceratobasidium cereale): 58.3%; mortality at 600 µg/mL (Mythimna separata): 0%
COc1cc(OC)nc(Sc2ccc(C(=O)O)c(C(F)(F)F)c2)n1	> 100	14.3	inactive	35.9	> 100	> 100	0	75	20.6	21.7	> 100	77.4	2.1	> 100	> 100	37.7	8.3	0	45.2	30.3	inhibition at 50 µg/mL (Ceratobasidium cereale): 73.8%
COc1cc(OC)nc(Sc2ccc(C#N)c(C(F)(F)F)c2)n1	> 100				> 100	> 100	4.7		51.4	85	> 100	86.2	18.6	> 100	> 100	51.2			33.5		
COc1nc(OC)nc(Sc2ccc(C(F)(F)F)cc2C#N)n1	> 100				> 100	> 100	0		12	0	> 100	15	0	> 100	> 100	11.5			8.5		
COc1cc(OC)nc(Sc2cc(C(F)(F)F)ccc2C(=O)O)n1	> 100				> 100	> 100	24.6		31.2	0	> 100	85.5	0	> 100	> 100	51.8			50		
COc1nc(OC)nc(Sc2ccc(C(=O)O)cc2C(=O)O)n1	> 100				> 100	> 100	8		58.7	0	> 100	81.7	15.6	> 100	> 100	73.3			20.3		
NC(=O)c1ncn([C@@H]2O[C@H](CO)[C@@H](O)[C@H]2O)n1 [RIBAVIRIN]																		37.6			inhibition at 100 µg/mL (Tobacco mosaic virus [2]): 11.9%
CNCC(=O)N[C@@H](CO)C(=O)N[C@H]1[C@H](O)[C@@H](O)[C@H](n2ccc(N)nc2=O)O[C@@H]1C(N)=O [NINGNANMYCIN]																		56.4			inhibition at 100 µg/mL (Tobacco mosaic virus [2]): 27.8%
COc1cc(OC)nc(Sc2ccc(C(=O)O)cc2C(=O)O)n1	> 100				> 100	> 100	0		24	0	> 100	20	8	> 100	> 100	5			0		
COc1cc(OC)nc(Sc2ccc(C(F)(F)F)cc2C#N)n1	> 100				> 100	> 100	0		25	0	> 100	72.3	3.6	> 100	> 100	28.2			25.8		
COc1nc(OC)nc(Sc2cc(Cl)ccc2C#N)n1	> 100	19	inactive	37.5	> 100	> 100	34.4	13.9	26.3		> 100	100	0	> 100	> 100	43.6	41.7	0	40	30.3	inhibition at 50 µg/mL (Ceratobasidium cereale): 40.5%; mortality at 600 µg/mL (Mythimna separata): 25%
COc1nc(OC)nc(Oc2cccc(Br)c2)n1	> 100	16.7	inactive	40.6	> 100	> 100	32.5	61.1	18.3	0	> 100	60	10.6	> 100	> 100	6.6	8.3	19.5	87.4	0	inhibition at 50 µg/mL (Ceratobasidium cereale): 52.4%
COc1nc(OC)nc(Sc2ccc(C#N)cc2C(F)(F)F)n1	> 100				> 100	> 100	0		22	18	> 100	10	10.5	> 100	> 100	0			5		
